# From ChEMBL document CHEMBL4513216, “Probing the Open Global Health Chemical Diversity Library for Multistage-Active Starting Points for Next-Generation Antimalarials” (ACS Infect Dis, 2020)
# Test: Toxicity liver stage against HepG2, at 10uM
# Assay type: cell-based
# Set-up: test concentration 10 uM, cell line HepG2-A16-CD81EGFP
# Conditions: human, HepG2-A16-CD81EGFP cells; read-out: INHIBITION
# Outline: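 Uninfected HepG2-A16-CD81EGFP cells, 3 × 10^3 per well, 1536-well, plated on prespotted compound at 10 μM final, parasite-free screening media added to match infected plates; puromycin 10 μM positive, DMSO 0.5% negative; run in parallel with 48 h PbLuc assay at 37 °C, 5% CO2; viability by CellTiter-Glo luminescence, normalized to controls.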
row,SMILES,cytotoxicity at 10 µM [%]
1,COc1ccc(C(=O)C2CCCN(Cc3ccon3)C2)c(OC)c1 (centres undefined),-4.46
2,Cc1ccc(CNC[C@H]2Cn3cc(-c4ccccc4)nc3CO2)cc1,-9.43
3,CCOCCCNC(=O)C1(C)CCC(=O)N1Cc1ccccc1F (centres undefined),-5.57
4,CCN(CC)CCNC(=O)CCc1c(C)nn(-c2cccc(Cl)c2)c1C,-5.34
5,CC(C)CC(=O)N1CC(=O)N(Cc2ccco2)CC(O)C1 (centres undefined),-8.23
6,COc1c(C(N)=O)cn(C)c1-c1nc2cc(NC(C)=O)ccc2n1C,-46.5
7,CN1C(=O)COc2ccc(C(=O)Cn3cnc4ccsc4c3=O)cc21,8.69
8,CC(C)n1cc(C(=O)NCCN(C)C)c2n[nH]c(=O)c-2c1,9.06
9,Cn1nc(COCC2CC2)c2c1CCN(C(=O)c1ccno1)C2,6.8
10,CNC(=O)[C@H]1CC[C@@H]2[C@@H](CCN2c2ncccn2)O1,6.25
11,O=S(=O)(C1CC1)N1CC[C@]2(C[C@@H](OCC3CCOCC3)CO2)C1,8.13
12,COC[C@@]12CCO[C@@H]1CCN(C(=O)Cc1ccc(C)cc1)C2,1.47
13,Oc1nnc(-c2cccs2)c2sc(N3CCCC3)nc12,-2.73
14,COC(=O)c1c(Cl)c(C2CC2)nc2onc(C)c12,10.1
15,COc1cc([C@@H]2N[C@H](c3nccs3)Cc3ccsc32)cc(OC)c1OC,8.71
16,CC(C)CNC(=O)C1(Cc2ccccc2-c2ccccc2)CCNC1 (centres undefined),-17.8
17,Cn1ccnc1C(=O)N1CCOC(Cc2ccc(Cl)cc2)C1 (centres undefined),9.23
18,Cn1nc(C2CCN(C(=O)c3cccs3)CC2)c2cccnc21,-8.72
19,CC(=O)N1CCCC(c2cnc(-c3c(C)nn(C)c3C)cn2)C1 (centres undefined),1.95
20,O=C(c1cnco1)N1C[C@@H]2CC[C@H](Oc3cccc(F)c3)[C@@H]2C1,-6.18
21,O=C(Nc1c(N2CCCC2)cccc1N1CCCC1)c1cnccn1,-50.9
22,CC(C)c1nc2n(n1)CC(Nc1ncnc3c1CCC3)CC2 (centres undefined),-49.1

row,SMILES,cytotoxicity at 10 µM [%]
1,CC(C#N)CN(C)Cc1cc(Cl)cc2cccnc12 (centres undefined),-48.5
2,Cc1ccc(C2CCCN2Cc2nc(-c3ccco3)no2)cc1 (centres undefined),26.1
3,Cc1nnc2n1CCN(Cc1nc3ccccc3o1)C2,-6.48
4,N#CC1(NC(=O)Cc2cc(Cl)c3c(c2)OCCO3)CCC1,-8.05
5,Cn1ccnc1CCNS(=O)(=O)c1ccc(Br)cc1,3.32
6,O=C(NCCOc1ccccc1)c1ccc2c(c1)C(=O)NC2=O,4.98
7,O=C(CNc1ccccc1Cl)Nc1cc(-n2cnnn2)ccc1F,-4.38
8,COCC(C)NC(=O)CN1CCC2(CC1)OCCO2 (centres undefined),7.3
9,Cc1cccc(CNc2cncc(-n3cccn3)n2)c1,-7.09
10,Cc1ccc(C(=O)NCCCS(C)(=O)=O)c(=O)[nH]1,-7.6
11,CCCn1nc2c(cc1=O)CN(Cc1cc(C)no1)CC2,-11.6
12,Cc1noc(CN(Cc2cccs2)C2CC2)n1,-0.243
13,CNC(=O)NC(C)c1nc(-c2ccc(Br)cc2)no1 (centres undefined),7.71
14,CN(Cc1cnn(C)c1)C(=O)CN1CCCC1Cn1cncn1 (centres undefined),12.6
15,N#Cc1cccc(CNc2cc(CO)ccc2Cl)c1,11.5
16,CN(C)C(=O)Cc1nc(CN2CCCC2Cn2cccn2)cs1 (centres undefined),4.79
17,O=C(CCc1ccc(Cl)cc1)NC1CCN(c2cccc(F)c2)CC1,-5.99
18,CC(C)OCCCNC(=O)c1cccnc1N1CCOCC1,10.5
19,Cn1cc(NC(=O)NCc2ccoc2)ccc1=O,4.14
20,CSCC(=O)N(C)Cc1ccccc1,-2.34
21,Fc1ccc(NCc2nnsc2Cl)c(OC(F)F)c1,0.811
22,CCc1nc(C)ncc1C(=O)N1CCN(CC)c2ccccc21,-10.1

row,SMILES,cytotoxicity at 10 µM [%]
1,CCCN(CC1CC1)S(=O)(=O)c1ccc(NC(C)=O)cc1,9.35
2,CN1CCC(NC(=O)Cc2csc(C(C)(C)C)n2)CC1,-2.37
3,CN(C)C(=O)CCNC(=O)NCc1ccc(Br)cc1Cl,2.96
4,O=C(O)c1cccn1-c1ccc2c(c1)OCCO2,-7.48
5,CN(CC1CC1)S(=O)(=O)c1ccc(C(F)(F)F)cc1C#N,2.95
6,Cc1cc(C)n(-c2ccc(C(C)NS(=O)(=O)CCCS(C)(=O)=O)cc2)n1 (centres undefined),7.04
7,Cc1ccccc1C(C)CC(=O)N1CC[C@H](O)C1 (some centres undefined),-49.7
8,CN(C)C1CCN(C(=O)CCc2cc(Br)cs2)CC1,-18
9,CCc1nc(CNCC2(C(N)=O)CCOCC2)cs1,-3.97
10,Cn1cc(C(=O)N2C[C@@H]3CN(S(C)(=O)=O)CCO[C@@H]3C2)cn1,8.9
11,Cc1cc(C(=O)NC2CCc3c(ccc(=O)n3CCN(C)C)C2)no1 (centres undefined),-0.58
12,Cc1csc(CN2CCC3(CC2)COC(COc2ccccn2)C3)n1 (centres undefined),-113
13,COCC(=O)NCc1cc(=O)n2c(n1)CN(Cc1ccco1)CCC2,-89.3
14,Cc1ccccc1C(=O)N1CC[C@@H]2CN(c3ncccn3)CCO[C@@H]2C1,-72.4
15,CCOCC1CN(CC2CC2)Cc2cnn(C)c21 (centres undefined),-90.4
16,CN(Cc1cccnc1)CC1CNCc2nccn2C1 (centres undefined),-77.2
17,CCS(=O)(=O)N1CCn2cc(CN(C)Cc3ccco3)nc2C1,-74.4
18,COCCC(=O)N1CC2(CCN(Cc3ccncc3)CC2)C1,-66.6
19,C[C@H]1CN(C(=O)c2cscn2)C[C@@]12CCN(c1ccsc1)C2=O,-80.7
20,O=C1CC[C@@H]2[C@@H](CCN2C(=O)c2ccsc2)N1CC1CC1,-10.9
21,CN(Cc1cc(C(C)(C)C)n[nH]1)Cc1c[nH]nc1-c1ccc(F)cc1,-4.83
22,O=S(=O)(NCc1ccccc1)Nc1cccc(Cn2cncn2)c1,5.91

row,SMILES,cytotoxicity at 10 µM [%]
1,Cc1nc2c(C)cccc2cc1C(=O)N1CCC2(CCNCC2)CC1,-8.37
2,O=C(Cn1[nH]c2ccccc2c1=O)N1CCCC(CC2CC2)(C(=O)O)C1 (centres undefined),3.15
3,Cc1nnsc1C(=O)N1CCN(C(=O)C2CCC2)[C@@H]2CS(=O)(=O)C[C@@H]21,-2
4,Cc1ccc(C)c2c(C)c(C(=O)NCCCn3ccnn3)[nH]c12,-0.84
5,Cc1ccc(N2CCCC(c3[nH]ncc3Cc3ccccc3)C2)nn1 (centres undefined),10.4
6,CCCSc1ncc(CN2CCN(C)C(=O)C2C)cn1 (centres undefined),7.75
7,Cc1nonc1CN1CC[C@@](O)(C2CCOCC2)[C@H](C)C1,7.31
8,CC(=O)c1cc(CC(=O)N2CCN(CCOc3ccccc3)CC2)cs1,-5.48
9,CCC(CO)N(Cc1ccccn1)Cc1ccc(-c2ccn[nH]2)s1 (centres undefined),2.66
10,CC1(C)CN(Cc2cc(C3CCCCC3)no2)CC[C@]1(C)O,-4.59
11,COCc1nc(Cn2ncn3cccc3c2=O)no1,-8.98
12,CCN(CCO)C[C@@H]1CN(C(=O)c2sc3ccccc3c2C)C[C@@H]1CO,-10.6
13,Cc1nccnc1N1C[C@H]2CN(C3CCOCC3)C[C@@]2(C(=O)O)C1,-6.93
14,Cc1cc(N2CCC(CO)(CC3CCCCO3)CC2)c2ccccc2n1 (centres undefined),4.46
15,CCn1c(CC2CCN(C(=O)C3CNCCO3)CC2)nn(C)c1=O (centres undefined),2.14
16,CCC1(O)CCCN(c2nc(C(C)(C)C)nc3c2cnn3C)C1 (centres undefined),-52.9
17,Cc1nsc(NC(=O)N2CCCCC2CCCO)n1 (centres undefined),-46.3
18,NC(=O)c1ccc(OCCCN2CCC3(CC2)OCCCC3O)cc1 (centres undefined),-1.18
19,O=C(c1cccn1Cc1cccs1)N1CCN(C(=O)C2CC2)CC1,-6.59
20,COc1ccc(-n2ccc(C(=O)N3CCC(C(N)=O)C3)n2)cc1 (centres undefined),-6.04
21,COc1cccc(OCCNCc2c(C)nn(C)c2N(C)C)c1,1.25
22,CSCC[C@H](N)c1nnc(SCC(=O)Nc2ccc(Br)cc2)o1,-2.15

row,SMILES,cytotoxicity at 10 µM [%]
1,O=C(Nc1ccccc1)C1=NOC2(CCNCC2)C1,5.77
2,O=C(NCc1cccnc1)[C@H]1C[C@@H]2CCN(c3ccncn3)C[C@H]2O1,7.95
3,O=C(CN1CC(c2nc(C3CC3)no2)C1)NCC1CCCO1 (centres undefined),-6.66
4,Cc1nc(CN2C[C@@H]3CCCO[C@@H]3[C@H](NC(=O)CC3CC3)C2)cs1,9.2
5,O=C(c1cnccn1)N1CCN2C[C@H](Oc3cccc(F)c3)C[C@H]2C1,11.7
6,Fc1cccc(CN2CCC3(CCN3c3ncccn3)C2)c1 (centres undefined),15.3
7,Cc1noc(C)c1CN1CC[C@H]2OCC[C@@]2(C(=O)N2CCOCC2)C1,-77.2
8,CCn1ncc2c1C(COCC1CC1)N(Cc1c(C)noc1C)CC2 (centres undefined),12.3
9,Cc1nnc(N2C[C@H](OCc3cccnc3)[C@H]3OCCC[C@H]32)s1,10.8
10,c1cc(CO[C@@H]2CN(Cc3ccoc3)[C@@H]3CCCO[C@@H]32)ccn1,-102
11,CN(C)C(=O)N1CCC(c2nc3ccc(N4CCCC4)cn3n2)CC1,3.16
12,Cn1nc(Cn2ccnc2)c2c1CN(C(=O)c1ccoc1)C2,-58.9
13,CCN1C[C@@H]2CN(c3cc(OC)ncn3)CCC[C@]2(C(=O)O)C1,-2.58
14,CN(C)CC(=O)N1CCC2(CC1)CN(c1ccsc1)C(=O)CO2,10.1
15,Cc1ccc(CC(=O)N2CC[C@@H]3CN(CCN(C)C)CCO[C@@H]3C2)cc1,2.73
16,O=C(c1cccnc1)N1CCn2nnc(COc3cccnc3)c2C1,3.34
17,O=C(NCCN1CCOCC1)c1ccn(-c2ccc3ccccn23)n1,-0.735
18,CNC(=O)c1ccc(CN(C(C)C)C(C)C)o1,-1.88
19,CCC(C)(C)NC(=O)c1ncn2c1CN(C)S(=O)(=O)c1ccccc1-2,-137
20,Cc1ncc2c(n1)CN(C=C1NN=C(c3occc3C)O1)CC2,-2.7
21,O=C(c1ccc2c(c1)[nH]c(=O)n2C1CCC(O)CC1)N1CCOCC1 (centres undefined),-41.4
